High-throughput results as filed in PubChem BioAssay.
This is a sample that favours compounds with a hit; in the whole collection about 3.8% have one here.
Kir21 inh = blocks the mouse Kir2.1 inward-rectifier potassium channel; B-score at 10 µM; HEK293-Kir2.1, FluxOR thallium flux fluorescence; active compounds read low; hit rate 0.85% among 310,000; P35561;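 active = fluorescence ratio B-score at or below minus 3 SD of library scores, with starting-brightness B-score within 2 SD, cut at about -4.2 in these data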;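 also: channel flux triggered by added potassium and thallium sulfate stimulus; B-score of peak minus minimum fluorescence over baseline after thallium stimulus; more negative B-score means stronger Kir2.1 block with less thallium influx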
Target sequence (P35561 whole entry, looked up): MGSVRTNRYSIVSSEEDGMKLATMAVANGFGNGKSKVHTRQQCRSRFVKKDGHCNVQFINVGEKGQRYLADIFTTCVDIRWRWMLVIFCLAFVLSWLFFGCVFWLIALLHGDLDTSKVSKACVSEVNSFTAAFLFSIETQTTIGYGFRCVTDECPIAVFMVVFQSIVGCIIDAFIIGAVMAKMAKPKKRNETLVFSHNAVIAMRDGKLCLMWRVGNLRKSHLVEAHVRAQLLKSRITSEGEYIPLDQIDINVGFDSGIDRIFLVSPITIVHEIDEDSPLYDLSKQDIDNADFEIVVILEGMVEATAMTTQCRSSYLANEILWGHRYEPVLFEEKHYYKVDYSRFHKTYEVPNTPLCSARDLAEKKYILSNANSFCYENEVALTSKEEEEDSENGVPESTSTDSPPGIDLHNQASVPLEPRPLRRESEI
KCNK9 block = inhibitors of human KCNK9 two-pore domain potassium channel | Q9NPC2 | HEK293 KCNK9, FluxOR thallium flux fluorescence; active compounds read low | B-score at 10 µM | hit rate 1.2% among 310,000 | AID 488922;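 active = ratio B-score over 3 SD below the library mean, with starting fluorescence within 5 SD of its mean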;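 also: negative B-score means less thallium flux so channel inhibition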
KCNQ1 inh = inhibitors of human KCNQ1 potassium channel; P51787; CHO-K1 KCNQ1, FluxOR thallium flux fluorescence; active compounds read high; B-score at 10 µM; hit rate 1.3% among 310,000;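 active = compounds whose thallium flux B-score, printed positive for inhibition, exceeds three library SD while starting fluorescence stays within three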;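 also: channel opened by potassium depolarization with thallium stimulus after 20 min compound exposure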
hERG protect = shields human hERG channel from block by proarrhythmic agents | Q12809 | CHO-hERG, FluxOR thallium flux, dofetilide IC70 present | activation (rescue from dofetilide block), less the hit threshold, % at 10 µM | hit rate 0.51% among 310,000 | AID 1511;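 active = activation above the mean of controls blocked by dofetilide plus 5 SD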;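 also: thallium influx through hERG after potassium depolarization seen as dye fluorescence rise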
KCNQ1 pot = human KCNQ1 channel potentiation or activation; B-score at 10 µM; AID 2648; P51787; hit rate 0.35% among 310,000; CHO-K1 KCNQ1, thallium flux FluxOR fluorescence; active compounds read high;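 active = fluorescence ratio B-score, a plate-corrected score, at least three library SD, with initial intensity B-score within 5 SD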
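Doses: Single concentration per compound, DMSO matched to controls | Test system: KCNQ1-transfected CHO-K1 cells | Timing: 90 min dye loading and 20 min compound exposure, both at room temperature | Measured by: Kinetic FluxOR thallium fluorescence, 10-s 1-Hz baseline, 110-s post-stimulus read | Medium: Assay buffer with matched DMSO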
KCNK3 inh = human KCNK3 channel inhibition, primary screen; CHO-KCNK3 thallium flux, FluxOR fluorescence; active compounds read low; O14649; B-score at 10 µM; hit rate 0.84% among 340,000;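 active = B-score under library mean minus 4 SD, starting fluorescence ratio at most library mean plus 5 SD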;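 also: more negative B-score means stronger inhibition of thallium flux through KCNK3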
KCNQ1 inh valid = reconfirmed blocker of the human KCNQ1 potassium channel. shares compounds with KCNQ1 inh. KCNQ1 cell line, FluxOR thallium flux fluorescence. inhibition, % at 10 µM. hit rate 93% among 1,600. AID 588353;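 active = primary screen active, with duplicate mean exceeding buffer control mean plus 3 SD of buffer wells, cut at about 28% in these data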;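 also: 0% = buffer control ratio and 100% = XE991 inhibitor control ratio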
CHO Tl flux = activity in parental CHO cells lacking KCNQ1. shares compounds with KCNQ1 inh. parental CHO-K1, FluxOR thallium flux fluorescence ratio; active compounds read low; zero means no signal rise above baseline. fluorescence ratio (Tl flux) at 10 µM. hit rate 21% among 1,600;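 active = mean of duplicate thallium-flux fluorescence ratios in parental host cells more than 5 SD below the buffer control mean, cut at about 0.38 in these data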;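 also: ratio is peak minus minimum fluorescence divided by baseline fluorescence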
KCNQ1 ephys val = confirmation of human KCNQ1 potassium channel inhibitors by electrophysiology; shares compounds with KCNQ1 inh; KCNQ1-CHO cells, automated patch clamp current; calls only at 10 µM; hit rate 20% among 490;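 active = KCNQ1 current drop exceeding 3 SD of negative control wells, seen in both duplicate runs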;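 also: steady state current during a 2 s step from -80 to +40 mV; negative values mean current inhibition and positive values mean potentiation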
KCNQ2 spec = KCNQ1 inhibitor that also blocks rat KCNQ2 channel; shares compounds with KCNQ1 inh; KCNQ2 cells, FluxOR thallium flux fluorescence; inhibition, % at 10 µM; hit rate 71% among 1,600;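 active = mean percent inhibition of the KCNQ2 thallium signal more than 5 SD above the buffer-only control wells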;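 also: KCNQ2 expressed in CHO cells; 0% = buffer control wells and 100% = XE-991 inhibitor control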
KCNQ1 KCNE1 spec = human KCNQ1/KCNE1 inhibition in KCNQ1 specificity screen | shares compounds with KCNQ1 inh | KCNQ1/KCNE1 cells, FluxOR thallium flux fluorescence | inhibition, % at 10 µM | hit rate 77% among 1,600;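 active = mean percent inhibition of duplicate wells above the buffer-only control mean plus 3 SD of those controls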;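 also: 0% = buffer only wells and 100% = XE-991 inhibitor control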
* marks the source's active call; other numbers are inactive results; i = inactive; / = no result given; + = active, no number.

SMILES	Kir21 inh	KCNK9 block	KCNQ1 inh	hERG protect	KCNQ1 pot	KCNK3 inh	KCNQ1 inh valid	CHO Tl flux	KCNQ2 spec	KCNQ1 KCNE1 spec	others
Cc1[nH]n(-c2ccccc2)c(=O)c1N=Nc1c(O)cc(S(=O)(=O)N(C)C)c2ccccc12	-0.42	i	10*	-24	i	i	124*	0.47	72%*	i	KCNQ1 ephys val=i
O=C(Nc1ccccc1)c1ccc(S(=O)(=O)NCc2ccco2)cc1	-0.04	i	i	-7	i	i	/	/	/	/
Cn1c(SCC(=O)NC(c2ccccc2)c2ccccc2)nnc1-c1cccs1	-2.5	i	i	-1	i	i	/	/	/	/
COC(=O)c1cc(-c2ccc3c(c2)OCO3)nc2ccccc12	1	i	i	-4	i	i	/	/	/	/
O=c1c2sc3nc(N4CCOCC4)c4c(c3c2ncn1CCc1ccccc1)CCCC4	1	i	9*	-10	i	i	102*	0.44	92%*	103%*	KCNQ1 ephys val=i
O=C(CN1CCN(S(=O)(=O)N2CCOCC2)CC1)Nc1cc(Cl)ccc1Cl	-1.5	i	i	-7	i	i	/	/	/	/
CCOC(=O)c1c(NC(=O)CSc2nnc(-c3c[nH]c4ccccc34)n2C)sc2c1CCCC2	0	i	7*	-21	i	i	64*	0.46	65%*	i
COc1ccc(NC(=S)N2CCN(C(=O)c3ccco3)CC2)cc1OC	1.8	i	i	-10	i	i	/	/	/	/
Cc1cc(Cl)ccc1OC(C)C(=O)Nc1ccc(C(=O)Nc2ccccc2C(=O)O)cc1 (stereo not given)	0.01	i	9*	-34	i	i	94*	0.45	i	80%*	KCNQ1 ephys val=i
CCCOC(=O)C(C)n1cnc2scc(-c3ccc(C)cc3)c2c1=O (stereo not given)	-3	i	9*	-3	i	i	93*	0.47	70%*	116%*	KCNQ1 ephys val=+
O=C(CSc1ccc(Cl)cc1)N1CCN(c2ccc([N+](=O)[O-])cc2Cl)CC1	-0.67	i	i	-9	i	i	/	/	/	/
CCc1noc(C)c1C(=O)N1CCCSC1=Nc1ccccc1C(C)C	-1.9	i	6*	-9	i	i	84*	0.39	106%*	104%*
O=C(CSc1nnc(CNC(=O)c2ccc(F)cc2)o1)NCc1ccc2c(c1)OCO2	-0.3	i	i	0	i	i	/	/	/	/
CC(CCc1ccccc1)NC(=O)c1ccc(NC(=O)c2ccccc2)cc1 (stereo not given)	1.3	i	7*	-8	i	i	67*	0.52	i	66%*
CCN(CC)CCCn1c2c(c(SCC(=O)Nc3cccc(C)c3C)nc1=O)CCC2	0.05	i	i	-7	i	i	/	/	/	/
Cc1ccc(S(=O)(=O)c2c(N)n(Cc3ccco3)c3nc4ccccc4nc23)cc1	-0.49	i	7*	-13	i	i	99*	0.38*	74%*	166%*
c1ccc(CCNc2ncnc3ccccc23)cc1	0.42	i	8*	-17	i	i	139*	0.48	84%*	110%*	KCNQ1 ephys val=i
CCCCSc1nnc(-c2ccc(C)cc2)c2ccccc12	-2.5	-7.1*	11*	-22	i	i	154*	0.43	103%*	175%*	KCNQ1 ephys val=i
CC1(C)Cc2c(sc3c2c(N)nc(=S)n3Cc2ccccc2)CO1	-0.62	i	i	-8	i	/	/	/	/	/
CCOC(=O)N1CCN(S(=O)(=O)c2ccc3c(c2)NC(=O)CO3)CC1	/	/	/	/	/	i	/	/	/	/
